8 molecules from ChEMBL document CHEMBL1133378, “Synthesis and evaluation of daunorubicin-paclitaxel dimers” (Bioorg Med Chem Lett, 2000) can be followed below.

pIC50: −log10 of the molar value.

Assay type in all cases: functional, cell-based
What all share (conditions): Homo sapiens

One test deals with MES-SA. Nature of the test: The compound was evaluated for the growth inhibition of MES-SA uterine tumor cell lines using MTT assay. Put shortly: (§1)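 MTT assay: MES-SA (uterine tumor) or P-gp-overexpressing MES-SA/Dx5 cells seeded at 80,000 cells/mL, grown 24 h at 37 C in humidified 5% CO2, then drug-exposed at serial dilutions for 72 h. MTT (5 mg/mL stock in PBS) added for 3 h, formazan dissolved in 0.1 N HCl-isopropanol, absorbance read at 570 nm. IC50 from plotted data, mean of 8-16 determinations.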

The test system of test [1] is MES-SA/Dx5. Nature of the test: The compound was evaluated for the growth inhibition of Dx5 cell lines using MTT assay. Put shortly: as §1
(In general: Tetrazolium dyes change colour on reduction, which living cells bring about.)

Test [2] has as its system MES-SA/Dx5. As to the kind of experiment: The compound was evaluated for the growth inhibition of Dx5 w/PSC cell lines using MTT assay. Put shortly: as §1

Usually pIC50 stands for −log10 of the IC50, conventionally taken in molar units. A high value points to a small IC50. Consider `COc1cccc2c1C(=O)c1c(O)c3c(c(O)c1C2=O)C[C@@](O)(C(C)=O)C[C@@H]3OC1CC(NC(=O)CCCCC(=O)NCCC(=O)O[C@@H]2C[C@@H]3OC[C@]3(OC(C)=O)C3[C@@H](OC(=O)c4ccccc4)[C@@]4(O)C[C@@H](OC(=O)[C@@H](O)[C@H](NC(=O)c5ccccc5)c5ccccc5)C(C)=C([C@H](OC(C)=O)C(=O)[C@]32C)C4(C)C)C(O)C(C)O1` (stereo partly specified), for which the negative logarithm of the IC50 (pIC50) was 5.64 with MES-SA and less than 4.30 with MES-SA/Dx5 [1].
As for `CC(=O)O[C@H]1C(=O)[C@@]2(C)C([C@H](OC(=O)c3ccccc3)[C@]3(O)C[C@H](OC(=O)[C@H](O)[C@@H](NC(=O)c4ccccc4)c4ccccc4)C(C)=C1C3(C)C)[C@]1(OC(C)=O)CO[C@@H]1C[C@@H]2O.COc1cccc2c1C(=O)c1c(O)c3c(c(O)c1C2=O)C[C@@](O)(C(C)=O)C[C@@H]3OC1CC(N)C(O)C(C)O1` (stereo partly specified) [MIXTURE OF DAUNORUBICIN AND PACLITAXEL], the pIC50 in the test on MES-SA is 7.96; in the test on MES-SA/Dx5 [1], 6.00.
Regarding `CC(=O)O[C@H]1C(=O)[C@@]2(C)[C@H]([C@H](OC(=O)c3ccccc3)[C@]3(O)C[C@H](OC(=O)[C@H](O)[C@@H](NC(=O)c4ccccc4)c4ccccc4)C(C)=C1C3(C)C)[C@]1(OC(C)=O)CO[C@@H]1C[C@@H]2O` [PACLITAXEL], the pIC50 with MES-SA/Dx5 [2] is 9.52; in the test with MES-SA, 9.22; in the test on MES-SA/Dx5 [1] it was 5.57.
On the same counts, the results for `COc1cccc2c1C(=O)c1c(O)c3c(c(O)c1C2=O)C[C@@](O)(C(C)=O)C[C@@H]3OC1CC(NC(=O)CCCC(=O)NCCC(=O)O[C@@H]2C[C@@H]3OC[C@]3(OC(C)=O)C3[C@@H](OC(=O)c4ccccc4)[C@@]4(O)C[C@@H](OC(=O)[C@@H](O)[C@H](NC(=O)c5ccccc5)c5ccccc5)C(C)=C([C@H](OC(C)=O)C(=O)[C@]32C)C4(C)C)C(O)C(C)O1` (stereo partly specified) are 5.96, 6.02 and less than 4.30.
Take `COc1cccc2c1C(=O)c1c(O)c3c(c(O)c1C2=O)C[C@@](O)(C(C)=O)C[C@@H]3OC1CC(NC(=O)CCC(=O)NCCC(=O)O[C@@H]2C[C@@H]3OC[C@]3(OC(C)=O)C3[C@@H](OC(=O)c4ccccc4)[C@@]4(O)C[C@@H](OC(=O)[C@@H](O)[C@H](NC(=O)c5ccccc5)c5ccccc5)C(C)=C([C@H](OC(C)=O)C(=O)[C@]32C)C4(C)C)C(O)C(C)O1` (stereo partly specified): the pIC50 was 6.15 with MES-SA and less than 4.30 with MES-SA/Dx5 [1].
Consider `COc1cccc2c1C(=O)c1c(O)c3c(c(O)c1C2=O)C[C@@](O)(C(C)=O)C[C@@H]3OC1CC(NC(=O)c2ccccc2C(=O)NCCC(=O)O[C@@H]2C[C@@H]3OC[C@]3(OC(C)=O)C3[C@@H](OC(=O)c4ccccc4)[C@@]4(O)C[C@@H](OC(=O)[C@@H](O)[C@H](NC(=O)c5ccccc5)c5ccccc5)C(C)=C([C@H](OC(C)=O)C(=O)[C@]32C)C4(C)C)C(O)C(C)O1` (stereo partly specified), for which the pIC50 with MES-SA/Dx5 [2] was 7.44; in the test with MES-SA, 7.00; with MES-SA/Dx5 [1] it was 4.80.
On the same counts, the results for `COc1cccc2c1C(=O)c1c(O)c3c(c(O)c1C2=O)C[C@@](O)(C(C)=O)C[C@@H]3O[C@H]1C[C@H](N)[C@H](O)[C@H](C)O1` [DAUNORUBICIN] are 7.85, 7.68 and 5.70.
On to `COc1cccc2c1C(=O)c1c(O)c3c(c(O)c1C2=O)C[C@@](O)(C(C)=O)C[C@@H]3OC1CC(NC(=O)c2ccc(C(=O)NCCC(=O)O[C@@H]3C[C@@H]4OC[C@]4(OC(C)=O)C4[C@@H](OC(=O)c5ccccc5)[C@@]5(O)C[C@@H](OC(=O)[C@@H](O)[C@H](NC(=O)c6ccccc6)c6ccccc6)C(C)=C([C@H](OC(C)=O)C(=O)[C@]43C)C5(C)C)cc2)C(O)C(C)O1` (stereo partly specified), for which the results for the pIC50 in the test on MES-SA/Dx5 [2], in the test on MES-SA and with MES-SA/Dx5 [1] were 6.00, 6.00 and 5.00, respectively.
